Assay outcomes as filed in PubChem.
M5 PAM: positive allosteric modulators of human muscarinic M5 receptor | P08912 | CHO-K1 hM5, Fluo-8 calcium, ACh EC20 PAM; 0% = ACh EC20, 100% = ACh EC100 | activation, % at 3 µM | 360,000 compounds, 0.3% hits | AID 624038;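 active means activation above the run cutoff, the mean activation of all test compounds plus 3 SD, cut at about 18% in these data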
Target sequence (P08912 whole entry, looked up): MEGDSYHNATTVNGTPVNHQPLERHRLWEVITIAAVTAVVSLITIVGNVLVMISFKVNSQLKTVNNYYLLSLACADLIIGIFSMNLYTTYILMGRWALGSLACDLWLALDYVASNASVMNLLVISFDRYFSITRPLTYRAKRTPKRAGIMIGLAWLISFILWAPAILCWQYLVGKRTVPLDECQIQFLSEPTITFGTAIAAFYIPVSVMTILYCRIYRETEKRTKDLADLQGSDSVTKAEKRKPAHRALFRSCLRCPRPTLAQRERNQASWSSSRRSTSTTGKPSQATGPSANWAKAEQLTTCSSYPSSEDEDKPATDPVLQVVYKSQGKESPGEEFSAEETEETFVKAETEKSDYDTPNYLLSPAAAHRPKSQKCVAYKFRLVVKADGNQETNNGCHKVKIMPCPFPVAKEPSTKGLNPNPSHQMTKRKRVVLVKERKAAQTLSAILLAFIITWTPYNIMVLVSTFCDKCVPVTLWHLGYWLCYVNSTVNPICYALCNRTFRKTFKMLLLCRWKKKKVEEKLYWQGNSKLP
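Measured by: Fluo-8 calcium fluorescence; material: human M5 receptor in CHO-K1 cells; schedule: Post-acetylcholine fluorescence recording 140 s; benchmarks: low control EC20 acetylcholine (0%), high control EC100 acetylcholine (100%); read-out: Max/basal fluorescence ratio as % of EC20–EC100 ACh window; compound: single dose, 3 µM nominal final test concentration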
CHRM5 antagonist: CHRM5 antagonism in calcium assay. P08912. CHO-hM5 cells, Fluo-8 calcium fluorescence, ACh EC80. 360,000 compounds, 0.59% hits. AID 624040. inhibition, % at 3 µM;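 active means inhibition above a per-plate cutoff, the mean of that plate's test compounds plus 3 SD, cut at about 27% in these data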;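 further: 0% = acetylcholine EC80 with DMSO and 100% = DMSO without agonist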
CHRM5 agonist: agonists of human muscarinic M5 receptor (CHRM5); activation, % at 3 µM; 360,000 compounds, 0.19% hits; P08912; CHO-K1 hM5 cells, Fluo-8 calcium fluorescence; 0% DMSO wells, 100% maximal acetylcholine response;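 active means activation above the run's mean over test compounds plus 3 SD, cut at about 23% in these data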;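 further: signal is peak over basal fluorescence ratio across the kinetic read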
M4 PAM: CHRM4 positive allosteric modulation; P08173; CHO-K1 hM4/Gqi5, Fluo-8 calcium fluorescence, ACh EC20; 0% = ACh EC20, 100% = maximal ACh; activation, % at 3 µM; 360,000 compounds, 0.4% hits; AID 624126;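 active means activation above its plate's cutoff, the mean activation of sample wells plus 3 SD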
M4 ag: agonists of human muscarinic M4 receptor (CHRM4); CHO-K1 hM4/Gqi5, Fluo-8 calcium fluorescence; vehicle 0%, full acetylcholine response 100%; activation, % at 3 µM; 360,000 compounds, 0.14% hits; AID 624127;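 active means activation above the run mean over all test wells plus 3 SD, cut at about 32% in these data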;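 further: peak over basal fluorescence ratio per well then scaled between controls; 0% = DMSO wells and 100% = acetylcholine at EC100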
CHRM4 antagonist: blocks acetylcholine activation of human M4 receptor; inhibition, % at 3 µM; P08173; CHO-hM4 cells, ACh EC80, Fluo-8 calcium fluorescence; 360,000 compounds, 0.73% hits;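 active means inhibition above its plate's cutoff, the mean inhibition of sample wells plus 3 SD, cut at about 27% in these data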;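 further: 0% = acetylcholine EC80 with DMSO and 100% = DMSO without agonist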
Starred values were filed as active, the others as inactive. Compounds with a hit are over-represented: about 1.8% of the library has one in this group of screens.

SMILES	M5 PAM	CHRM5 antagonist	CHRM5 agonist	M4 PAM	M4 ag	CHRM4 antagonist
COc1ccc(Oc2c(C)oc3c(CN4CCOCC4)c(O)ccc3c2=O)cc1	-21.8	10.5	-8.0	-15.0	1.1	41.4*
CC[C@H](C)[C@H]1CNC(=S)N1CC1CCN(CCCCc2ccccc2)CC1	-18.4	20.2	-3.4	-15.1	0.8	37.3*
CCOC(=O)C1=C[C@@H](C2CCCC2)N(S(=O)(=O)c2ccc([N+](=O)[O-])cc2)[C@H]1c1ccccc1	-9.7	7.0	1.5	-17.6	5.9	38.6*
C[C@@]12C(=O)Nc3cc(F)ccc3C(=O)N1[C@H]1c3ccccc3OC[C@@H]1[C@@H]2c1ccccc1	-36.3	11.8	-3.1	-21.4	3.5	73.3*
CCOC(=O)C1CCN(C(=O)c2ccco2)CC1	0.3	4.0	0.1	17.9	0.8	-4.6
CCN1CCN(c2ncnc3c2nnn3Cc2ccccc2)CC1	-6.7	2.5	-9.5	1.9	1.8	-5.8
COc1cccc(NC(=O)CN(C)C(=O)Cn2cnc3ccccc3c2=O)c1	-32.8	99.6*	-7.7	11.3	1.0	-9.9
CCC(C)Sc1ccc(-c2nc3ccc(C)cn3c2NCc2ccccc2)cc1OC (configuration not stated)	-38.2	23.8	-7.0	-4.6	9.7	44.3*
Cc1nc(NC(=O)c2ccco2)sc1-c1csc(Nc2ccc(Cl)cc2Cl)n1	17.1	20.5	46.6*	13.6	2.7	-12.3
N#Cc1cc2cc(Cl)ccc2[nH]c1=O	2.5	7.2	1.7	2.7	0.0	4.9
O=c1c(Cl)c(O)ccn1C1OC(CO)C(O)C1O (configuration not stated)	6.1	-4.2	3.2	4.1	0.0	-10.2
CCOc1ccc(S(=O)(=O)N2CCC(C(=O)N3CCOCC3)CC2)cc1C	-0.8	12.0	-2.0	-2.8	1.5	-4.2
O=C(c1ccco1)N1CCN(C(=O)c2ccc(Br)o2)CC1	-0.7	-0.1	0.4	11.3	2.4	-6.8
CCOC(=O)Cn1cc(C(=O)C(=O)N2CCOCC2)c2ccccc21	5.2	11.2	-2.0	10.0	0.6	0.7
COc1ccc(-c2noc(CCC(=O)NCC3CCCO3)n2)cc1OC (configuration not stated)	-4.3	15.5	-4.4	-6.0	0.5	27.2*
CCN(CC)CCNC(=O)c1ccc(NC(=O)c2cn(-c3ccccc3)nc2-c2cccs2)cc1	-18.3	16.1	-10.4	-16.9	7.5	10.2
N#Cc1c(-c2ccc(Cl)cc2)c(-c2ccc(Cl)cc2)nn(CCO)c1=O	8.1	6.7	2.0	-2.9	-1.7	3.9
CCN1C(=O)/C(=C/C=C2/SCCN2C)SC1=S	-11.5	-1.5	4.9	-5.5	4.0	-0.4
Cc1cccc(S(=O)(=O)NC(=O)C2(C)CCN2C(=O)c2sccc2C)c1 (configuration not stated)	-1.6	4.8	-0.3	2.0	-0.5	-12.6
N#CCCn1cc(/C=N/O)c(-c2cccc([N+](=O)[O-])c2)n1	-15.4	46.8*	-10.5	3.7	0.8	8.2
COc1cccc(C(c2nnnn2C2CCCCC2)N2CCN(C/C=C/c3ccccc3)CC2)c1OC (configuration not stated)	-22.6	40.6*	-7.7	-16.1	-0.4	28.5*
CC1(C(=O)Nc2ccc3c(c2)OCO3)CCN1C(=O)Cc1ccc(-c2ccccc2)cc1 (configuration not stated)	-15.0	30.7*	8.6	-8.4	12.8	26.7*
O=C(c1[nH]c(C(F)(F)F)nc1-c1ccccc1)N1CCC(Cc2ccccc2)CC1	-6.0	-9.4	-2.1	-2.0	12.6	-9.9
Cc1c(C(=O)NCc2ccc3c(c2)OCO3)oc2ccc(S(=O)(=O)N3CCCC3)cc12	-15.4	11.0	1.6	-7.7	14.7	7.0
OC(c1cc(F)cc(Cl)c1)c1ncc(-c2ccc3ccccc3c2)[nH]1 (configuration not stated)	-2.7	5.2	9.3	3.7	14.7	-4.2
